{"data": "Assay results collected from several papers", "target": "Mitogen-activated protein kinase kinase kinase 9 (MAP3K9, Homo sapiens, UniProt P80192)"}
{"SMILES": "CC(C)(C)c1cc(C=C(C#N)C#N)cc(Br)c1O", "test": "enzyme activity, inhibitor", "conditions": "0.5 µM", "measurement": "remaining activity", "value": "90.2%"}
{"SMILES": "Nc1ncc(-c2nc(N3CCOCC3)nc(N3CCOCC3)n2)c(C(F)F)n1", "test": "binding, competition with immobilised ligand", "conditions": "10 µM", "measurement": "remaining binding", "value": "42%"}
{"SMILES": "COc1ncccc1-c1cnn2ccc(N3CCN(C(=O)OC(C)C)CC3)nc12", "test": "binding, competition with immobilised ligand", "conditions": "1 µM", "measurement": "remaining binding", "value": "100%"}
{"SMILES": "Cn1cc(-c2cc(F)cc(N3CCn4c(cc5c4CCCC5)C3=O)c2CO)cc(Nc2ccc(N3CCN(C4COC4)CC3)cn2)c1=O", "test": "enzyme activity, inhibitor", "conditions": "0.1 µM", "measurement": "inhibition", "value": "4%"}
{"SMILES": "Cc1nn(C)cc1-c1nc2c(N3CCN(Cc4ccc(Cl)cc4)CC3)c(Cl)cnc2[nH]1", "test": "binding, competition with immobilised ligand", "conditions": "1 µM", "measurement": "remaining binding", "value": "15%"}
{"SMILES": "C#Cc1n[nH]c2c(-c3cn([C@@H](C)c4ccccn4)c(=O)[nH]c3=O)cc(F)cc12", "test": "enzyme activity, inhibitor", "conditions": "0.1 µM", "measurement": "inhibition", "value": "8%"}
{"SMILES": "O=c1[nH]c2ccccc2n1C1CCN(Cc2ccc(-c3[nH]c4cc5ncnc5cc4nc3-c3ccccc3)cc2)CC1", "test": "cell-free assay", "conditions": "0.5 µM", "measurement": "remaining signal", "value": "93.9%"}
{"SMILES": "N#CC1(c2ccccn2)CCN(Cc2cc(C(=O)O)c(=O)n3ccccc23)CC1", "test": "cell-free assay, competition with immobilised ligand", "conditions": "1 µM", "measurement": "remaining binding", "value": "92%"}
{"SMILES": "COc1cc(Nc2ncc(F)c(Nc3ccc4c(n3)NC(=O)C(C)(C)O4)n2)cc(OC)c1OC", "test": "binding, competition with immobilised ligand", "conditions": "10 µM", "measurement": "inhibition", "value": "99%"}
{"SMILES": "Cn1cncc1[C@](O)(COc1ccc(C#N)cc1-c1ccc(OC(F)(F)F)cc1)c1ccc(C#N)cc1", "test": "cell-free assay, competition with immobilised ligand", "conditions": "1 µM", "measurement": "remaining binding", "value": "81%"}
{"SMILES": "Cn1cc(-c2cccc(N3CCc4c(sc5c4CC(C)(C)C5)C3=O)c2CO)cc(Nc2ccncn2)c1=O", "test": "enzyme activity, inhibitor", "conditions": "1 µM", "measurement": "inhibition", "value": "-3%"}
{"SMILES": "C#Cc1n[nH]c2c(-c3cn([C@@H](C)c4ccccc4)c(=O)[nH]c3=O)cc(F)cc12", "test": "enzyme activity, inhibitor", "conditions": "0.1 µM", "measurement": "inhibition", "value": "11%"}
